Results: ChEMBL document CHEMBL3351425, “Lactones from Ficus auriculata and their effects on the proliferation function of primary mouse osteoblasts in vitro” (2014)

Assays:
Assay type in all cases: functional, Osteoblast
[1] = Induction of cell proliferation in osteoblasts (unknown origin) at 100 uM after 48 hrs by MTT assay relative to untreated control
Outline: (§1)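 Primary mouse osteoblasts were seeded at 2 × 10^3 cells/well and cultured 24 h, then exposed to compound for 48 h. MTT (5.0 mg/ml) was added for a further 4 h at 37 °C, and formazan was dissolved in DMSO. OD was read at 570 nm. Viability = (OD sample − blank)/(OD untreated control − blank) × 100. The blank was cell-free medium.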

[2] = Induction of cell proliferation in osteoblasts (unknown origin) at 10 uM after 48 hrs by MTT assay relative to untreated control; outline: as §1
[3] = Induction of cell proliferation in osteoblasts (unknown origin) at 1 uM after 48 hrs by MTT assay relative to untreated control; outline: as §1

Structure (SMILES) | Activity [1] [%] | Activity [2] [%] | Activity [3] [%]
COc1cc(O)cc2c1C(=O)O[C@H](C)CCCCCCC2 | 51.55 | 14.19 | 3.45
C[C@@H]1CCCCCCCc2cc(O)cc(O)c2C(=O)O1 | 19.48 | -4.54 | 1.67
COc1cc(O)cc2c1C(=O)O[C@H](C)CCC(=O)CCCC2 | 3.28 | -4.29 | 2.87
COC1=CC(=O)C=C2CCCCC(=O)CC[C@@H](C)OC(=O)[C@@]21O | 19.62 | 10.92 | 12.54
COC1=CC(=O)C=C2CCCC(=O)CCC[C@@H](C)OC(=O)[C@@]21O | 2.61 | 8.94 | 10
COC1=CC(=O)C=C2CCCCCCC[C@@H](C)OC(=O)[C@@]21O | -68.32 | -43.92 | -7.91
COc1cc(O)cc2c1C(=O)O[C@H](C)CC[C@@H](O)CCCC2 | 2.1 | -6.67 | 3.97
[F-].[Na+] [SODIUM FLUORIDE] | 22.54 | 18.76 | 12.15
